HCV core dimer: HCV core protein dimerization inhibition; TR-FRET GST/Flag-core106 dimerization, 1536-well; inhibition, % at 5 µM; 300,000 tested, 0.33% active; AID 1899;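 active means inhibition above the mean of all tested compounds plus 3 SD, set per screening campaign, cut at about 45% in these data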
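System: GST-tagged and Flag-tagged HCV core protein residues 1-106 / Input: core106 proteins, GST 13.5 nM and Flag 17 nM / Buffer or medium: KF-containing HEPES buffer, pH 7.45, DTT, CHAPS, BSA / Probe or stimulus: Eu-anti-GST and XL665-anti-Flag labelled anti-tag antibodies / Schedule: 4 h, 22.5 °C incubation / Technique: TR-FRET 671 and 617 nm emission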
EBNA-1 inh: blocks EBNA-1 binding to DNA | EBNA-1 DNA binding, fluorescence polarization | 300,000 tested, 0.34% active | AID 1950 | inhibition, % at 14.8 µM; in the data active means inhibition above about 28%
ZTA counter: blocks Epstein-Barr virus ZTA, an EBNA-1 counter-screen; ZTA-DNA binding, fluorescence polarization; 320,000 tested, 0.15% active; inhibition, % at 11 µM; in the data active means inhibition above about 33%
Target sequence (P03206 whole entry, looked up): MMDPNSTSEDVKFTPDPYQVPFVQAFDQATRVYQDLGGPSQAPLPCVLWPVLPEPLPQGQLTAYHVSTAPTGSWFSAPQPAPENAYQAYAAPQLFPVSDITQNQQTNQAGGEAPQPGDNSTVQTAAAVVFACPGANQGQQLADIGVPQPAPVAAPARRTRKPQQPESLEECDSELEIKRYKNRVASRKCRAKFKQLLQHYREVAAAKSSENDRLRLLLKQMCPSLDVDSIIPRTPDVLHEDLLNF
HCV NS3 hel inh: inhibitors of Hepatitis C virus NS3 helicase | AID 1800 | 290,000 tested, 0.56% active | inhibition, % at 10.9 µM | NS3 helicase DNA unwinding, Cy5 molecular beacon fluorescence;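 active means inhibition above the mean of all tested compounds plus 3 SD, set per campaign, cut at about 35% in these data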;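 further: 0% = DMSO wells and 100% = thioflavine S control wells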
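Compound dosing – single dose, 10.9 µM nominal final, DMSO 0.8% final · System – NS3 helicase fragment of HCV · Buffer or medium – MOPS pH 6.5, MgCl2, DTT, Tween20, BSA · Signal – Cy5 beacon fluorescence read at start and 1 h · Also added – annealed dual-labelled DNA beacon duplex, ATP-started · Schedule – 1 h at 25 °C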
NS3 hel confirm: confirmation of Hepatitis C virus NS3 helicase inhibitors; shares compounds with HCV NS3 hel inh; inhibition, % at 10.9 µM; AID 1943; NS3 helicase DNA unwinding, Cy5 molecular beacon fluorescence; 1,600 tested, 31% active;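 active means inhibition above the mean of all tested compounds plus 3 SD, cutoff set per campaign, cut at about 36% in these data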
DNA FID counter: counter-screen for HCV NS3 helicase inhibitors: DNA intercalator displacement. inhibition, % at 7.9 µM. AID 1945. 1,600 tested, 4% active. shares compounds with HCV NS3 hel inh. DNA fluorescent intercalator displacement, fluorescence; in the data active means inhibition above about 37%;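 further: 0% = vehicle and 100% = reference compound; higher means more displacement of ethidium bromide from the DNA hairpin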
Numbers without * were called inactive; nt = not tested or not shown; + = active, no number. Most compounds without a hit are left out; they make up all but 1.2% or so of the library.

SMILES | HCV core dimer | EBNA-1 inh | ZTA counter | HCV NS3 hel inh | NS3 hel confirm | DNA FID counter
COc1ccc(C2=NN(c3nc4ccccc4s3)C(=O)/C2=C\N(C)C)cc1 | 0 | 11 | 15 | 47* | 18 | -5
COc1ccc(CCNC(=O)C2CC(=O)N(C3CCCCC3)C2)cc1OC (stereo not drawn) | -16 | -8 | -11 | 96* | 0 | -1
Cc1ccc2c(c1)c1c3n2CCN(C(=O)CN2CCN(C)CC2)C3CCC1 (stereo not drawn) | -12 | 9 | 13 | -6 | nt | nt
CN1C(=O)Nc2cccc3cccc1c23 | -7 | 6 | -5 | 42* | -12 | 6
COc1cc(OC)c(C2CC(=O)N3CN(C)CSC3=C2C#N)cc1OC (stereo not drawn) | 4 | 17 | 10 | 2 | nt | nt
O=C(Nc1ccc(F)cc1)Nc1ccccc1F | -6 | 4 | -2 | 8 | nt | nt
O=C1/C(=C/c2cccc(F)c2)SC(=S)N1NS(=O)(=O)c1ccccc1 | 3 | 5 | 1 | 37* | 70* | -7
C#CCOc1c(Cl)cc(/C=C2/C(=O)ON=C2C)cc1OCC | 2 | -1 | -12 | 57* | 71* | 16
COc1ccc(/C=C2\SC(=S)N(NC(=O)c3ccncc3)C2=O)cc1OC | -11 | -3 | -9 | 1 | nt | nt
O=C1C=C(NNC(=O)c2cccnc2)CC(c2ccco2)C1 (stereo not drawn) | -4 | -5 | 8 | 7 | nt | nt
COc1ccccc1N(C)S(=O)(=O)c1ccc(C(=O)NCC2CCCCC2)cc1 | nt | nt | -14 | nt | nt | nt
COc1ccc(CNC(=O)CSc2nnc3c(n2)[nH]c2ccc(C)cc23)cc1 | 11 | -1 | -3 | -20 | nt | nt
Cc1cc(OCC(O)CNC(C)(C)C)ccc1Cl (stereo not drawn) | -2 | 2 | 2 | -7 | nt | nt
C=CCNCc1ccc(C(=O)NCCCCCCC)cc1[N+](=O)[O-] | 2 | -1 | -5 | nt | nt | nt
Cn1cccc1/C=N/NC(=O)c1cc2ccccc2cc1O | -1 | 6 | 2 | 21 | nt | nt
Cc1cc(C(=O)COC(=O)c2ccc(O)cc2)c(C)n1CCc1ccc(F)cc1 | 6 | 0 | -5 | 13 | nt | nt
CCOc1ccc(N=C2NN=C(c3cc(C)n(CC4CCCO4)c3C)CS2)cc1 (stereo not drawn) | 19 | 2 | 9 | 41* | 17 | 12
CCc1ccc(NC(=O)Nc2cccs2)cc1 | 7 | -17 | 6 | 44* | -15 | 12
O=C(O)c1ccc(/C=N/NC(=O)c2cc(-c3ccc4c5c(cccc35)CC4)n[nH]2)cc1 | 33 | -3 | 18 | 37* | 65* | -2
COc1ccc(N=C2SC(CC(=O)Nc3ccccc3OC)C(=O)N2Cc2ccco2)cc1 (stereo not drawn) | 14 | 12 | 11 | 41* | -14 | -26
CCOC(=O)C1=C(CSc2nc(-c3ccccc3)ccc2C#N)OC(N)=C(C#N)C1c1cccnc1 (stereo not drawn) | 26 | -1 | 0 | 6 | nt | nt
COc1ccc(N(CC(=O)NC2CCCCCC2)S(=O)(=O)c2ccc(C)cc2)cc1OC | 12 | 14 | 6 | -17 | nt | nt
COc1ccc(NC(=O)CN(C)C(=O)c2cc(-c3ccco3)nc3ccccc23)cc1 | 61* | -11 | -20 | nt | nt | nt
Cc1ccc(-n2nnnc2SCc2ccc(C(=O)O)cc2)cc1C | -8 | -3 | -18 | 37* | -14 | -7
O=C1/C(=C\c2cc(Br)cc(Br)c2O)SC(=S)N1Cc1ccccc1 | 6 | -10 | -9 | 57* | 75* | 29
SMILES | HCV core dimer | EBNA-1 inh | ZTA counter | HCV NS3 hel inh | NS3 hel confirm | DNA FID counter
C/C=C(/C)C(=O)Nc1cccc(C2=NOC3(C2)C[C@@H](C(N)=O)N(C(=O)[C@H]2CCC(=O)N2)C3)c1 (stereo partly drawn) | -16 | -4 | -18 | nt | nt | nt
O=S(=O)(c1ccc(Br)s1)N1CCN(CCOc2ccccc2)CC1 | nt | nt | -10 | nt | nt | nt
Cc1cc(C2=NNC(=NCc3ccccc3)SC2)c(C)n1-c1c(C)n(C)n(-c2ccccc2)c1=O | nt | nt | nt | 36* | 7 | -17
CN(CC(=O)Nc1cccc(F)c1)C(=O)c1cc(-c2ccco2)nc2ccccc12 | 59* | 5 | -12 | nt | nt | nt
Cc1cc(OCc2nnc(SC(C)C(=O)O)n2-c2ccccc2)ccc1Cl (stereo not drawn) | -1 | -6 | -8 | 53* | 40* | -27
CCN(CC)c1ccc2nc3c4ccccc4c(=O)cc-3oc2c1 | nt | nt | nt | 71* | 101* | 4
CC(=O)OCCN(CCCn1c(-c2ccncc2)nc2ccccc21)c1nc(CN2CCCCC2)cs1 | -3 | 8 | 4 | 12 | nt | nt
CC(C)(C)NC(=O)NC(=O)CSc1cccc(C(F)(F)F)c1 | 1 | 4 | 13 | 37* | -10 | 7
Cc1cc(=O)oc2c(CN3CC(C)OC(C)C3)c(O)c(Cl)cc12 (stereo not drawn) | 3 | 4 | -3 | 14 | nt | nt
COc1cc(SSc2cc(OC)cc([N+](=O)[O-])c2N)c(N)c([N+](=O)[O-])c1 | -95 | -13 | -17 | 29 | 7 | 15
CCOc1cccc(NC(=O)C2CCCN(S(=O)(=O)c3ccc(-n4cnnn4)cc3)C2)c1 (stereo not drawn) | 0 | 2 | -14 | 2 | nt | nt
CCc1noc(C)c1C(=O)NNC(=O)c1ccccc1Cl | nt | nt | -1 | nt | nt | nt
CCOc1ccccc1C(=O)NC(C(=O)N(C)Cc1ccc2c(c1)OCO2)C(C)C (stereo not drawn) | nt | nt | -6 | nt | nt | nt
O=C(O)Cn1c(=O)c2c3c(sc2n(Cc2ccccc2F)c1=O)CCCC3 | 0 | -6 | -3 | 12 | nt | nt
O=C(/C=C/c1ccc(Br)cc1)NC1CCCCCC1 | 102* | 9 | -1 | -7 | nt | nt
N#CCCN(C(=O)COC(=O)c1ccc(S(=O)(=O)N2CCCC2)cc1)c1cccc(Cl)c1 | nt | nt | -4 | nt | nt | nt
C=CCn1c(SCc2nc3sc(C(=O)O)c(C)c3c(=O)[nH]2)nnc1-c1ccccc1 | -7 | -2 | -12 | 41* | -8 | 6
CN(C)c1ccc(C=Nc2ccc(N(C)C)cc2)cc1 | -79 | + | + | 37* | 5 | 17
O=C(Cn1c(=O)c2sccc2n(Cc2cccc([N+](=O)[O-])c2)c1=O)NCCc1ccccc1 | 2 | 0 | 7 | 44* | -5 | 6
CCc1nc2c(sc3nc4c(cc32)COC(C)(C)C4)c(=O)n1Cc1ccco1 | 9 | 4 | 11 | 40* | -16 | -14
O=C(NN=C1CCN(Cc2ccccc2)CC1)c1cc2ccccc2cc1O | 37 | 14 | 7 | 39* | 29 | -12
CNc1ccc(Br)cc(C(=O)/C=C/c2ccc(OC)cc2OC)c1=O | 28 | -2 | 4 | 33 | nt | nt
CC(/C=N/NC(=O)CSc1nnc(SCc2ccccc2)s1)=C\c1ccco1 | 48* | 7 | 20 | 16 | nt | nt
CN1CCN(S(=O)(=O)c2ccc(N3CCN(C(c4ccccc4)c4ccccc4)CC3)nc2)CC1 | 3 | -2 | -4 | 43* | 8 | 51*
Cc1c2ccccc2nc2c(F)c(NC(C)C)c(F)c(F)c12 | 8 | -1 | 5 | 44* | -3 | 4
CCc1nc(OCc2ccco2)c2sc3nc4c(cc3c2n1)COC(C)(C)C4 | 14 | 5 | 1 | 48* | -14 | -18
